Calls of active or inactive are those of the source. The calls are words filed in the database; no cut-off is given here.
Columns and labels:
[1] = molecular target: T1, Dopamine beta-hydroxylase (Bos taurus) (UniProt P15101); experiment: Kinact value is determined from a plot of log(percent enzyme activity remaining) vs times
T1 sequence (whole entry): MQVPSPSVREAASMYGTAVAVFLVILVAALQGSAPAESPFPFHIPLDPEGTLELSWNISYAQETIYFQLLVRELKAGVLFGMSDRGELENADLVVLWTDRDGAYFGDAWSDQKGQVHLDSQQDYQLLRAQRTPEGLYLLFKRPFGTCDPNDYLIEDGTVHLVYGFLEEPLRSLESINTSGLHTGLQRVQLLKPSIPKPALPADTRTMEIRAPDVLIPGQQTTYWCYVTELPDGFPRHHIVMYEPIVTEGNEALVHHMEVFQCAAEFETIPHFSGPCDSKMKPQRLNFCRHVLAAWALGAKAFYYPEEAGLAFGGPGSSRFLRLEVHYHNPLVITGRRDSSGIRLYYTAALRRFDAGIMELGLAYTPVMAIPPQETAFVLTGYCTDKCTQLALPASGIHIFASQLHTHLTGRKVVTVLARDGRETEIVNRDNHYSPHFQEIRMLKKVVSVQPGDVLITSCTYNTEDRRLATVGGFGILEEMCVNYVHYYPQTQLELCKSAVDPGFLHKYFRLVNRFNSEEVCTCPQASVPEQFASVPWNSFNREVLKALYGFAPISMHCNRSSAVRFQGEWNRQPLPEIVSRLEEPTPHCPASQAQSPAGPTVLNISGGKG
Procedure, shortened: (§1)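 Homogeneous bovine DBH (specific activity 30-42 units/mg at pH 5.0) was used in 50 mM sodium acetate at pH 5.0 and ionic strength 0.2, with 1 mg/mL catalase, 10 μM Cu²⁺ and 10 mM ascorbic acid at 37 °C. O₂ was held at 0.24 mM, so kinact values are apparent. kinact(observed) came from log % activity remaining vs time. KI and kinact came from 1/kinact(obs) vs 1/[inhibitor] plots using at least four inhibitor concentrations. Values are mean ± SEM.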

[2] = molecular target: T2, Dopamine beta-hydroxylase (Bos taurus, UniProt P15101); experiment: KI value was determined from plots of 1/kinact(observed) vs 1/[inhibitor]; e denotes 'Minimal time dependent inactivation'; procedure, shortened: as §1
T2 sequence (P15101 whole entry): T1 sequence (whole entry)

[3] = molecular target: T2, Dopamine beta-hydroxylase; experiment: KI value was determined from plots of 1/kinact(observed) vs 1/[inhibitor]; procedure, shortened: as §1
[4] = molecular target: T1, Dopamine beta-hydroxylase (Bos taurus); experiment: Kinact value is determined from a plot of log(percent enzyme activity remaining) vs times; Apparent values at pH 5.0, 0.24 mM O2
[5] = molecular target: T2, Dopamine beta-hydroxylase; experiment: KI value was determined from plots of 1/kinact(observed) vs 1/[inhibitor]; Apparent values at pH 5.0, 0.24 mM O2
[6] = molecular target: T1, Dopamine beta-hydroxylase (Bos taurus); experiment: Kis value for the affinity towards homogenous bovine dopamine beta-hydroxylase (DBH)
Procedure, shortened: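 Competitive inhibition constant was measured against tyramine substrate without fumarate, using homogeneous bovine DBH (30-42 units/mg at pH 5.0). Conditions were pH 5.0, ionic strength 0.2, 50 mM sodium acetate, 1 mg/mL catalase, 10 μM Cu²⁺, 10 mM ascorbate and 37 °C. Kis was obtained by kinetic fitting and is reported as mean ± SEM.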

[7] = molecular target: T1, Dopamine beta-hydroxylase (Bos taurus); experiment: Kinact value is determined from a plot of log(percent enzyme activity remaining) vs times; e denotes 'Minimal time dependent inactivation'; procedure, shortened: as §1

Row | Compound | Ki [2] | Kis [6] [µM] | K inact [7] | also measured
1 | C=C(CN)c1cccs1 | – | – | – | K inact [1]: 0.124 min⁻¹
2 | C#CC(CN)c1ccc(O)cc1 (stereo in doubt; (+\-)3) [listing 1 of 2 here] | – | – | – | Ki [3]: 15.7 µM
3 | C=C(CN)c1ccc(O)cc1 | – | – | – | K inact [4]: 0.81 min⁻¹; Ki [5]: 520 µM
4 | Oc1ccc(CC2CC2)cc1 | – | – | – | Ki [3]: 12000 µM; K inact [1]: 1.8 min⁻¹
5 | C#CC(CN)c1ccccc1 (centres undefined) | Inactive | 160 | inactive | –
6 | C#CC(CN)c1ccc(O)cc1 (single isomer, unassigned; (-)) [listing 1 of 2 here] | – | – | – | Ki [3]: 57 µM
7 | C=CC(CN)c1cccc(O)c1 (centres undefined) | Inactive | 1270 | inactive | –
8 | C=CC(CN)c1ccccc1 (centres undefined) | Inactive | 670 | inactive | –

More lines, main results first:

Row | Ki [2] | Kis [6] [µM] | K inact [7] | Compound | also measured
9 | Inactive | – | – | C#CC(CN)c1ccc(O)cc1 (stereo in doubt; (+)3) [listing 1 of 2 here] | –
10 | Inactive | 190 | inactive | C#CC(CN)c1cccc(O)c1 (centres undefined) | –
11 | Inactive | 82 | inactive | C=CC(CN)c1ccc(O)cc1 (centres undefined) | –
12 | – | 13.6 | – | C#CC(CN)c1ccc(O)cc1 (stereo in doubt; (+\-)3) [listing 2 of 2 here] | K inact [1]: 0.023 min⁻¹
13 | – | 7.9 | inactive | C#CC(CN)c1ccc(O)cc1 (stereo in doubt; (+)3) [listing 2 of 2 here] | –
14 | – | 33.9 | – | C#CC(CN)c1ccc(O)cc1 (single isomer, unassigned; (-)) [listing 2 of 2 here] | K inact [1]: 0.184 min⁻¹

— ChEMBL document CHEMBL1124234, “Beta-substituted phenethylamines as high-affinity mechanism-based inhibitors of dopamine beta-hydroxylase” (J Med Chem, 1988)
